Reference: ChEMBL document CHEMBL4024769, “Synthesis and Investigation of Photophysical and Biological Properties of Novel S-Containing Bacteriopurpurinimides” (J Med Chem, 2017)

Key:
Assay type in all cases: functional
[1] = Phototoxicity against mouse S37 cells implanted in F1 mouse assessed as tumor growth inhibition at 2.5 mg/kg, iv preincubated for 15 mins with subsequent 150 J/cm2 irradiation measured on day 11 post irradiation relative to control; conditions: S37, light or radiation study, read-out: TGI
Method in brief: (§1)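 S37 sarcoma mice treated on day 7 of tumor growth with compound iv; tumors 140–160 mm3 beforehand, droperidol 0.25 mg ip as anesthetic. LED irradiation at 800 ± 21 nm, 100 mW/cm2, 150 J/cm2, given 15 or 30 min after dosing. Controls got iv 0.9% NaCl. Volume = d1×d2×d3×0.52; TGI = […]×100%.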

[2] = Phototoxicity against mouse S37 cells implanted in F1 mouse assessed as tumor growth inhibition at 5 mg/kg, iv preincubated for 15 mins with subsequent 150 J/cm2 irradiation measured on day 18 post irradiation relative to control; conditions: S37, light or radiation study, read-out: TGI; method in brief: as §1
[3] = Phototoxicity against rat Sarcoma M1 cells implanted in rat assessed as volume of PCNA-positive cells in tumor parenchyma at 2.5 mg/kg, ip administered as single dose on day 11 after inoculation followed by 300 J/cm2 irradiation after 2.5 to 3 hrs measured on day 1 post photodynamic therapy (reference value: 71 +/- 3 %)
Method in brief: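 Rats with M1 sarcoma implanted subcutaneously in the left thigh were randomized on day 10, 25 per group. Single ip dose of 2.5 mg/kg on day 11; laser irradiation 2.5–3 h later at 810 nm, 0.51 W/cm2, 300 J/cm2, 10 min over a 1.5 cm field. Five rats sampled per time point for H&E histology, PCNA immunohistochemistry (1:200) and tumor volume. Untreated controls; Student's test, p < 0.05.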

CCCO/N=C(\C)c1c(C)c2cc3nc(c4c5[nH]c(cc6nc(cc1[nH]2)[C@H](C)[C@H]6CC)c(C)c5C(=O)N(OCCC)C4=O)[C@@H](CCC(=O)OC)[C@@H]3C
inhibition in vivo at 2.5 mg/kg [1]: 100%
inhibition in vivo at 5 mg/kg [2]: 100%

CCCO/N=C(\C)c1c(C)c2cc3nc(c4c5[nH]c(cc6nc(cc1[nH]2)[C@@H](C)[C@@H]6CC)c(C)c5C(=O)N(OCCC)C4=O)[C@H](CCC(=O)NCCSSCCNC(=O)CC[C@@H]1c2nc(cc4[nH]c(cc5nc(cc6[nH]c7c2C(=O)N(OCCC)C(=O)c7c6C)[C@H](CC)[C@H]5C)c(/C(C)=N/OCCC)c4C)[C@H]1C)[C@H]3C
Activity [3]: 26%
